Laboratory results: ChEMBL document CHEMBL1131123, “Extended aromatic furan amidino derivatives as anti-Pneumocystis carinii agents” (J Med Chem, 1998)

What was measured:
[1] = In vivo evaluation of iv dosage of the Dicationic furans against Pneumocystis carinii in rats measured 2 umol/kg/day; format: ADME, organism-based; settings: rat
Method in brief: (§1)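 Intravenous dosing of test dications in immunosuppressed rats infected with P. carinii, following a previously described protocol. Infection is scored by lung cyst burden relative to pooled saline-control animals.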

Rattus norvegicus [2] = assay: In vivo evaluation of iv dosage of the Dicationic furans against Pneumocystis carinii in lung tissue of rats at 2 umol/kg/day; format: functional
Method in brief: (§2)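 Immunosuppressed rat model of P. carinii pneumonia. Compounds are dosed intravenously. Read-out is cysts per g of lung tissue, compared against pooled saline-treated control rats (n = 125). Other details follow ref 2.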

[3] = In vivo evaluation of iv dosage of the Dicationic furans against Pneumocystis carinii in rats measured 10 umol/kg/day; format: ADME, organism-based; settings: rat; method in brief: as §1
Rattus norvegicus [4] = assay: In vivo evaluation of iv dosage of the Dicationic furans against Pneumocystis carinii in lung tissue of rats at 10 umol/kg/day; format: functional; method in brief: as §2
Rattus norvegicus [5] = assay: In vivo evaluation of iv dosage of the Dicationic furans against Pneumocystis carinii in lung tissue of rats at 3.8 umol/kg/day; format: functional; method in brief: as §2
Rattus norvegicus [6] = assay: In vivo evaluation of iv dosage of the furan dications against Pneumocystis carinii in lung tissue of rats at 7.1 umol/kg/day; format: functional; method in brief: as §2
Rattus norvegicus [7] = assay: In vivo evaluation of iv dosage of the Dicationic furans against Pneumocystis carinii in lung tissue of rats at 2.5 umol/kg/day; format: functional; method in brief: as §2
[8] = In vivo evaluation of iv dosage of the Dicationic furans against Pneumocystis carinii in rats measured 2.2 umol/kg/day; format: ADME, organism-based; settings: rat; method in brief: as §1
Rattus norvegicus [9] = assay: In vivo evaluation of iv dosage of the Dicationic furans against Pneumocystis carinii in lung tissue of rats at 2.2 umol/kg/day; format: functional; method in brief: as §2
Rattus norvegicus [10] = assay: In vivo evaluation of iv dosage of the Dicationic furans against Pneumocystis carinii in lung tissue of rats at 10.8 umol/kg/day; format: functional; method in brief: as §2
Rattus norvegicus [11] = assay: In vivo evaluation of iv dosage of the Dicationic furans against Pneumocystis carinii in lung tissue of rats at 0.2 umol/kg/day; format: functional; method in brief: as §2
[12] = In vivo evaluation of iv dosage of the Dicationic furans against Pneumocystis carinii in rats measured 0.2 umol/kg/day; format: ADME, organism-based; settings: rat; method in brief: as §1
Rattus norvegicus [13] = assay: In vivo evaluation of iv dosage of the Dicationic furans against Pneumocystis carinii in lung tissue of rats at 1.1 umol/kg/day; format: functional; method in brief: as §2
[14] = In vivo evaluation of iv dosage of the Dicationic furans against Pneumocystis carinii in rats measured 10.8 umol/kg/day; format: ADME, organism-based; settings: rat; method in brief: as §1
[15] = In vivo evaluation of iv dosage of the Dicationic furans against Pneumocystis carinii in rats measured 1.1 umol/kg/day; format: ADME, organism-based; settings: rat; method in brief: as §1
[16] = In vivo evaluation of iv dosage of the Dicationic furans against Pneumocystis carinii in rats measured 0.9 umol/kg/day; format: ADME, organism-based; settings: rat; method in brief: as §1
Rattus norvegicus [17] = assay: In vivo evaluation of iv dosage of the Dicationic furans against Pneumocystis carinii in lung tissue of rats at 0.9 umol/kg/day; format: functional; method in brief: as §2
Rattus norvegicus [18] = assay: In vivo evaluation of iv dosage of the Dicationic furans against Pneumocystis carinii in lung tissue of rats at 1.9 umol/kg/day; format: functional; method in brief: as §2
Rattus norvegicus [19] = assay: In vivo evaluation of iv dosage of the Dicationic furans against Pneumocystis carinii in lung tissue of rats at 9.4 umol/kg/day; format: functional; method in brief: as §2
[20] = In vivo evaluation of iv dosage of the Dicationic furans against Pneumocystis carinii in rats measured 1.9 umol/kg/day; format: ADME, organism-based; settings: rat; method in brief: as §1
Rattus norvegicus [21] = assay: In vivo evaluation of iv dosage of the Dicationic furans against Pneumocystis carinii in lung tissue of rats at 5 umol/kg/day; format: functional; method in brief: as §2
[22] = In vivo evaluation of iv dosage of the Dicationic furans against Pneumocystis carinii in rats measured 5 umol/kg/day; format: ADME, organism-based; settings: rat; method in brief: as §1
Rattus norvegicus [23] = assay: In vivo evaluation of iv dosage of the Dicationic furans against Pneumocystis carinii in lung tissue of rats at 2.7 umol/kg/day; format: functional
Method in brief: (§3)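 Immunosuppressed rat model of P. carinii pneumonia, with test compounds dosed intravenously per an earlier protocol. Read-out is cyst count per g of lung tissue, compared against pooled saline-treated controls.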

Rattus norvegicus [24] = assay: In vivo evaluation of iv dosage of the Dicationic furans against Pneumocystis carinii in lung tissue of rats at 0.03 umol/kg/day; format: functional; method in brief: as §3
[25] = In vivo evaluation of iv dosage of the Dicationic furans against Pneumocystis carinii in rats measured 2.7 umol/kg/day; format: ADME, organism-based; settings: rat; method in brief: as §1
Rattus norvegicus [26] = assay: In vivo evaluation of iv dosage of the Dicationic furans against Pneumocystis carinii in lung tissue of rats at 13.3 umol/kg/day; format: functional; method in brief: as §3
[27] = In vivo evaluation of iv dosage of the Dicationic furans against Pneumocystis carinii in rats measured 0.3 umol/kg/day; format: ADME, organism-based; settings: rat; method in brief: as §1
[28] = In vivo evaluation of iv dosage of the Dicationic furans against Pneumocystis carinii in rats measured 0.03 umol/kg/day; format: ADME, organism-based; settings: rat; method in brief: as §1
[29] = In vivo evaluation of iv dosage of the Dicationic furans against Pneumocystis carinii in rats measured 13.3 umol/kg/day; format: ADME, organism-based; settings: rat; method in brief: as §1
Rattus norvegicus [30] = assay: In vivo evaluation of iv dosage of the Dicationic furans against Pneumocystis carinii in lung tissue of rats at 0.3 umol/kg/day; format: functional; method in brief: as §3
Rattus norvegicus [31] = assay: In vivo evaluation of iv dosage of the furan dications against Pneumocystis carinii in lung tissue of rats at 22 umol/kg/day; format: functional; method in brief: as §2

`CC(C)/N=C(\N)c1ccc2[nH]c(-c3ccc(-c4nc5cc(/C(N)=N/C(C)C)ccc5[nH]4)o3)nc2c1.Cl` gave a Toxicity [1] of 0, a Control (Rattus norvegicus [2]) of 31.77 and a Toxicity [3] of 0. The Control (Rattus norvegicus [4]) was 0.11%.
Molecule `Cl.N=C(NC1CCCC1)c1ccc2[nH]c(-c3ccc(-c4nc5cc(C(=N)NC6CCCC6)ccc5[nH]4)o3)nc2c1` has a Control (Rattus norvegicus [5]) of 53.81%.
Work on `Cl.N=C(N)c1ccc2[nH]c(-c3ccc(-c4nc5cc(C(=N)N)ccc5[nH]4)o3)nc2c1` yielded a Control (Rattus norvegicus [4]) of 1.8%.
With `Cl.N=C(N)c1ccc2[nH]c(-c3ccc(-c4ccc(-c5ccc(-c6nc7cc(C(=N)N)ccc7[nH]6)cc5)o4)cc3)nc2c1` the Control (Rattus norvegicus [6]) was 180%.
`N=C(NC1CCCC1)c1ccc(-c2ccc(-c3nc4cc(C(=N)NC5CCCC5)ccc4[nH]3)o2)cc1` gave a Control (Rattus norvegicus [7]) of 0.82%.
`CC(C)/N=C(\N)c1ccc(-c2ccc(-c3nc4cc(/C(N)=N\C(C)C)ccc4[nH]3)o2)cc1` showed a Control (Rattus norvegicus [4]) of 0.13%.
Work on `CC(C)NC(=N)c1ccc(-c2ccc(-c3ccc(C(=N)NC(C)C)cc3)o2)cc1` yielded a Toxicity [8] of 0, a Control (Rattus norvegicus [9]) of 10.04% and a Control (Rattus norvegicus [10]) of 0.24%. The Control (Rattus norvegicus [11]) was 201.74%, the Toxicity [12] was 0 and the Control (Rattus norvegicus [13]) was 14%. The Toxicity [14] was 0 and the Toxicity [15] was 0.
`N=C(NC1CCCC1)c1ccc(-c2ccc(-c3ccc(C(=N)NC4CCCC4)cc3)o2)cc1` gave a Toxicity [16] of 0, a Control (Rattus norvegicus [17]) of 0.13% and a Control (Rattus norvegicus [18]) of 0.09%. For the same molecule, the Control (Rattus norvegicus [19]) was 0.04%, the Control (Rattus norvegicus [11]) was 111.65% and the Toxicity [12] was 0. It also gave a Toxicity [20] of 0.
`N=C(N)c1ccc(-c2ccc(-c3nc4cc(C(=N)N)ccc4[nH]3)o2)cc1` showed a Control (Rattus norvegicus [21]) of 50.98% and a Toxicity [22] of 0.
Work on `N=C(N)c1ccc(-c2ccc(-c3ccc(C(=N)N)cc3)o2)cc1` [FURAMIDINE] yielded a Control (Rattus norvegicus [23]) of 6.74%, a Control (Rattus norvegicus [24]) of 26.23% and a Toxicity [25] of 0. The Control (Rattus norvegicus [26]) was 0.73%, the Toxicity [27] was 0 and the Toxicity [28] was 0. The Toxicity [29] was 0 and the Control (Rattus norvegicus [30]) was 6.42%.
Molecule `N=C(N)c1ccc(OCCCCCOc2ccc(C(=N)N)cc2)cc1` [PENTAMIDINE] has a Control (Rattus norvegicus [31]) of 1.82%.
